Legend:
[1] = organism: Homo sapiens; test: Ratio of IC50 for human nNOS to EC50 for human iNOS
[2] = organism: Homo sapiens; test: Ratio of IC50 for human eNOS to EC50 for human iNOS
[3] = target: T1, Nitric oxide synthase 3 (Homo sapiens, UniProt P29474); test: Inhibition of human eNOS expressed in HEK293 cells assessed as inhibition A23187 induced nitric oxide production incubated for 24 hrs measured after 18 hrs of […] challenge using 2,3-diaminonaphthalene by fluorescence assay; format: cell-based
T1 sequence (P29474 whole entry): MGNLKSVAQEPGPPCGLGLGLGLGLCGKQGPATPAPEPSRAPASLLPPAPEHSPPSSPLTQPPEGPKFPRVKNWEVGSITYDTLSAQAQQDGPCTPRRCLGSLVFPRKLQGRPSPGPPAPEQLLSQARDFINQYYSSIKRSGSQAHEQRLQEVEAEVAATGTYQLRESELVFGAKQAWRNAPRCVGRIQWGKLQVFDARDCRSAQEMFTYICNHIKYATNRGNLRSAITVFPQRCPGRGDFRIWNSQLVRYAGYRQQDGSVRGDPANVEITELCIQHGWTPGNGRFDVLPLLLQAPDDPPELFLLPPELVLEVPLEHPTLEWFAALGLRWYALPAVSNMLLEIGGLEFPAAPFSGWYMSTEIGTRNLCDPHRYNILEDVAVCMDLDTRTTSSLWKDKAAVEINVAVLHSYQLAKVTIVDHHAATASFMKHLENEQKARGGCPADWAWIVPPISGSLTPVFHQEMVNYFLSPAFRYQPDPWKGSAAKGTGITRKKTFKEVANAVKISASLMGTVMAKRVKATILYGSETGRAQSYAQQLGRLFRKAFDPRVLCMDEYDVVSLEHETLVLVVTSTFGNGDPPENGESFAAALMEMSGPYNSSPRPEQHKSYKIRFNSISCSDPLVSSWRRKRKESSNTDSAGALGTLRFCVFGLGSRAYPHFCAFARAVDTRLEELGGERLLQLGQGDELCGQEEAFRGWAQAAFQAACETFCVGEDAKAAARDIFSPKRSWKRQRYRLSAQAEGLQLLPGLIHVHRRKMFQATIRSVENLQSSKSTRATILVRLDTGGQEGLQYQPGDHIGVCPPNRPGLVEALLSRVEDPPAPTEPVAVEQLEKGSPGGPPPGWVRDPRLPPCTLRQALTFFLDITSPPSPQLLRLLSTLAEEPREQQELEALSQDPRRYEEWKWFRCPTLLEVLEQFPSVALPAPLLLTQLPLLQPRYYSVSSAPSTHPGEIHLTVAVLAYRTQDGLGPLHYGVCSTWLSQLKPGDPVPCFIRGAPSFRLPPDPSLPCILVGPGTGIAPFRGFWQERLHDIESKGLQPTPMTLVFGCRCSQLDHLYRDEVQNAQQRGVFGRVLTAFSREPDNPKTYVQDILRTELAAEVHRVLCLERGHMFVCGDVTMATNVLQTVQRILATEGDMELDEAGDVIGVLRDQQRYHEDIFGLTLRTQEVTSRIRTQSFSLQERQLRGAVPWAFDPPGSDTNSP
Procedure, shortened: (§1)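 HEK293 cells transfected for 4 h at 37 °C with human nNOS (10 μg) or human eNOS (15 μg) plasmid (Fugene 6, 3:1). Cells replated at 5e5 cells/mL and dosed with compound at once; SEITU (100 μM final) as positive control. After 24 h, cells activated with A23187 (83 nM final) for eNOS or ionomycin (30 μM final) for nNOS. NO read 18 h later as nitrite-DAN fluorescence.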

[4] = target: Nitric oxide synthase, inducible (Homo sapiens, UniProt P35228); test: Inhibition of human iNOS expressed in HEK293 cells assessed as inhibition of nitric oxide production after 18 hrs using 2,3-diaminonaphthalene by fluorescence assay; format: cell-based
Nitric oxide synthase, inducible, sequence (P35228 whole entry): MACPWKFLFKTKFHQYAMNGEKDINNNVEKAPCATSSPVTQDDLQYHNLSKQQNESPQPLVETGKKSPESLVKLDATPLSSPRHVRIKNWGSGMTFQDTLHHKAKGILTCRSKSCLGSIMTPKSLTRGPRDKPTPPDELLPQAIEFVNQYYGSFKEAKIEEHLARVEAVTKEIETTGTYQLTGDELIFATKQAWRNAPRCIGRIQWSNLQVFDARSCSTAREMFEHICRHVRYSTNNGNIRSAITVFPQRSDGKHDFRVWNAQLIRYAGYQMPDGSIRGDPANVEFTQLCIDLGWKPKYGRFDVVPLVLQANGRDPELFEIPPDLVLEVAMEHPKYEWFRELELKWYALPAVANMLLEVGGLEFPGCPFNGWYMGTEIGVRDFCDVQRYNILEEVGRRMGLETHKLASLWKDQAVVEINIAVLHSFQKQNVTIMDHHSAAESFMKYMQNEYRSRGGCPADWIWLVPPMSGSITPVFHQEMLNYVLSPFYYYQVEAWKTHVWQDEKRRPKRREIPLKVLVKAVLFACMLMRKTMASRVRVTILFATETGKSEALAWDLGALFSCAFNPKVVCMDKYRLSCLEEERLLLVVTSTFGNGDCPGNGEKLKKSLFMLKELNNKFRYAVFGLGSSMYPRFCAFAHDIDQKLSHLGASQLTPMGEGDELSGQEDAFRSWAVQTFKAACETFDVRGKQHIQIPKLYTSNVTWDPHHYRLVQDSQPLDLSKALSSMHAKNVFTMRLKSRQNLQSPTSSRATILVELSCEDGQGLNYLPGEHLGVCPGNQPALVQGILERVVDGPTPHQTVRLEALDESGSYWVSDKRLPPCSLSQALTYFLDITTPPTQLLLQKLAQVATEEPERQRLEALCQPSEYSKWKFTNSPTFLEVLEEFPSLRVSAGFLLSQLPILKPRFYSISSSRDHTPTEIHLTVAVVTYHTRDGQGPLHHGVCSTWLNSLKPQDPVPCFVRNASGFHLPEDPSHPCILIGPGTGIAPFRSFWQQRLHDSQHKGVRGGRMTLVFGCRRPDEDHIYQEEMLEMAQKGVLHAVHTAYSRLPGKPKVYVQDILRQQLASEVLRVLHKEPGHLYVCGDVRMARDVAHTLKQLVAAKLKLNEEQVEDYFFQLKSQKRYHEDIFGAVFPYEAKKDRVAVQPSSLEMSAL
Procedure, shortened: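 HEK293 cells grown to ~70% confluence in DMEM/10% FBS with pen/strep, transiently transfected with 10 μg human or murine iNOS plasmid plus Fugene 6 for 4 h at 37 °C, 10% CO2. Cells replated at 5e5 cells/mL and dosed with compound at once; 1400W (100 μM final) as positive control. After 18 h, DAN (10 μg/mL final) in HCl (0.1 N final) added for 20 min at room temperature. Fluorescence read after NaOH (0.12 N final).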

[5] = system: Liver; test: Half life in mouse liver microsomes assessed as formation of oxidation product and glucuronide conjugate; format: ADME, Microsome
Procedure, shortened: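 Mouse liver microsomes run under combined phase I oxidation and phase II glucuronide conjugation; half-life reported in minutes.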

[6] = target: T2, Nitric oxide synthase 1 (Homo sapiens, UniProt P29475); test: Inhibition of human nNOS expressed in HEK293 cells assessed as inhibition ionomycin induced nitric oxide production incubated for 24 hrs measured after 18 hrs of ionomycin challenge using 2,3-diaminonaphthalene by fluorescence assay; format: cell-based; procedure, shortened: as §1
T2 sequence (P29475 whole entry): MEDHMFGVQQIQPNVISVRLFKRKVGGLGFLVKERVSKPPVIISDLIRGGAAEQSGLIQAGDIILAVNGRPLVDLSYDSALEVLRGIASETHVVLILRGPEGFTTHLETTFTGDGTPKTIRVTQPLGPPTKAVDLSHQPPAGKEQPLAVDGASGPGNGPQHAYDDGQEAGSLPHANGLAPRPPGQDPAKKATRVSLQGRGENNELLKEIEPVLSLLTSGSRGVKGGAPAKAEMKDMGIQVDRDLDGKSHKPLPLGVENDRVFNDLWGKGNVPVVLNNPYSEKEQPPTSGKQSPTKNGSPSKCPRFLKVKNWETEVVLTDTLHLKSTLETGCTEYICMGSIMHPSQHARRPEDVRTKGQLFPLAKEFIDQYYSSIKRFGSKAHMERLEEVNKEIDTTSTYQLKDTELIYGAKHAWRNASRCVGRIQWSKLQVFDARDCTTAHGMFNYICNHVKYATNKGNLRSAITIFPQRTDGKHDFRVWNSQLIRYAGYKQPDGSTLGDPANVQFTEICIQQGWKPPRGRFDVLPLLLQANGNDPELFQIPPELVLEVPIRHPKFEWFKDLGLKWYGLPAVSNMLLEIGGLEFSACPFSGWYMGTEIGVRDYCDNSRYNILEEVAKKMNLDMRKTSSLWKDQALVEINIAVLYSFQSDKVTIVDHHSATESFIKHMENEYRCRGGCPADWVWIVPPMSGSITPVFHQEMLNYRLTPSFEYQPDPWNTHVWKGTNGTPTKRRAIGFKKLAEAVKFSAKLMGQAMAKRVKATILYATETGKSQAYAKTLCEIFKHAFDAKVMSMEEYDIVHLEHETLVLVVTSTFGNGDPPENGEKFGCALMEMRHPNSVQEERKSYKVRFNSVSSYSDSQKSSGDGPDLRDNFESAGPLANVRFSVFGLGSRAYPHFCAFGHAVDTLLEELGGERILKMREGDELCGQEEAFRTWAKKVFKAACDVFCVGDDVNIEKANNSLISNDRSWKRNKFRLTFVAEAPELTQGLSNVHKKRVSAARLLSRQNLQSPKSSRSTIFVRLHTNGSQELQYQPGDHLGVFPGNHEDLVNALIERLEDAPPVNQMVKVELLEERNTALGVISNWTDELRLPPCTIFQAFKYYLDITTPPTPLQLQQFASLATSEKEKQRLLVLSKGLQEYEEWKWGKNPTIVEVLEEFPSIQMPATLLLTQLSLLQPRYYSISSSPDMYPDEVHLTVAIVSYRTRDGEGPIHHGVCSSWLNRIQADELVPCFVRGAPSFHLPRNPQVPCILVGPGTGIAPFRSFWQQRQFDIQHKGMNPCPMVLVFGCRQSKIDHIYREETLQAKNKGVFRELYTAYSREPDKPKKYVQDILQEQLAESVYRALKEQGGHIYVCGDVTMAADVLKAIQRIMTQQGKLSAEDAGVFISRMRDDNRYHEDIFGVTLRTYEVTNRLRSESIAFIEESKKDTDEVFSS

[7] = target: T3, Nitric oxide synthase 3 (Homo sapiens) (UniProt P29474); test: Inhibition of human eNOS expressed in HEK293 cells assessed as inhibition A23187 induced nitric oxide production at 100 uM incubated for 24 hrs measured after 18 hrs of […] challenge using 2,3-diaminonaphthalene by fluorescence assay; format: cell-based
T3 sequence (whole entry): T1 sequence (P29474 whole entry)

[8] = target: T2, Nitric oxide synthase 1; test: Inhibition of human nNOS expressed in HEK293 cells assessed as inhibition ionomycin induced nitric oxide production at 10 uM incubated for 24 hrs measured after 18 hrs of ionomycin challenge using 2,3-diaminonaphthalene by fluorescence assay; format: cell-based

| Structure (SMILES) | Ratio EC50 [1] | Ratio EC50 [2] | EC50 [3] [nM] | EC50 [4] [nM] | t1/2 [5] [h] | EC50 [6] [nM] | inhibition [7] [%] | inhibition [8] [%] |
| --- | --- | --- | --- | --- | --- | --- | --- | --- |
| CC(C)Cc1nc2nccnc2n1Cc1cc(=O)[nH]c2c(F)c(F)ccc12 | 3.4 | 440 |  |  |  |  |  |  |
| O=c1cc(Cn2c(C3CCC3)nc3ncccc32)c2ccc(F)c(F)c2[nH]1 | 0.9 | 15 | 8800 | 590 | > 2 | 520 |  |  |
| O=c1cc(Cn2c(C3CCCC3)nc3ccccc32)c2ccc(F)c(F)c2[nH]1 | 1 | > 133 | > 100000 | 750 | > 2 | 770 | < 50 |  |
| O=c1cc(Cn2c(C3CCC3)nc3cccnc32)c2ccc(F)c(F)c2[nH]1 | 7.2 | > 560 | > 100000 | 180 | 0.833 | 1300 | < 50 |  |
| CCCc1nc2ccccc2n1Cc1cc(=O)[nH]c2c(F)c(F)ccc12 | 0.9 | 1.8 | 1300 | 730 | > 2 | 690 |  |  |
| Cc1cnccc1-c1nc2ccccc2n1Cc1cc(=O)[nH]c2c(F)c(F)ccc12 | 2.9 | 3.8 | 1300 | 340 | > 2 | 990 |  |  |
| Cc1ncsc1C(=O)N(Cc1cc(=O)[nH]c2c(F)cccc12)c1ccccc1 | > 50 | > 500 |  |  |  |  |  |  |
| O=c1cc(Cn2c(C3CC3)nc3ccccc32)c2ccc(F)c(F)c2[nH]1 | 0.9 | 4.3 | 6800 | 1600 | > 2 | 1400 |  |  |
| Cn1cncc1-c1nc2ccccc2n1Cc1cc(=O)[nH]c2c(F)c(F)ccc12 | 5.3 | 1 | 5800 | 5900 | > 2 | > 10000 |  | < 50 |
| O=c1cc(Cn2c(-c3ccccn3)nc3ccccc32)c2ccc(F)c(F)c2[nH]1 | > 0.5 | > 6 | > 100000 | 18000 | 1.1 | > 10000 | < 50 | < 50 |
| O=c1cc(Cn2c(-c3ccncc3)nc3ccccc32)c2ccc(F)c(F)c2[nH]1 | 1.3 | 1.9 | 4200 | 2200 | 1.07 | 2900 |  |  |
| O=c1cc(Cn2c(C3CCC3)nc3ccncc32)c2ccc(F)c(F)c2[nH]1 | 1.6 | > 220 | > 100000 | 460 |  | 730 | < 50 |  |
| O=c1cc(Cn2c(C3CC(F)(F)C3)nc3nccnc32)c2ccc(F)c(F)c2[nH]1 | 9.2 | 77 | 9200 | 120 | > 2 | 1100 |  |  |
| Cc1ccncc1-c1nc2ccccc2n1Cc1cc(=O)[nH]c2c(F)c(F)ccc12 | > 1 | > 8 | > 100000 | 12000 | > 2 | > 10000 | < 50 | < 50 |
| O=c1cc(Cn2c(C3CCC3)nc3cnccc32)c2ccc(F)c(F)c2[nH]1 | 1.3 | 1.2 | 21000 | 18000 | > 2 | 24000 |  |  |
| CC(C)Cc1nc2nccnc2n1Cc1cc(=O)[nH]c2c(F)cccc12 | 23 | > 350 | > 100000 | 290 | > 2 | 6800 |  |  |
| O=c1cc(Cn2c(C3CCC3)nc3c(Cl)ccnc32)c2ccc(F)c(F)c2[nH]1 | 2.8 | > 370 | > 100000 | 270 | 0.6 | 760 | < 50 |  |
| Cc1ccnc2c1nc(C1CCC1)n2Cc1cc(=O)[nH]c2c(F)c(F)ccc12 |  | > 800 | > 100000 | 270 | 1.53 | 1600 | < 50 |  |
| CC(C)c1nc2nccnc2n1Cc1cc(=O)[nH]c2c(F)c(F)ccc12 | 0.7 | 15 | 13000 | 850 | > 2 | 610 |  |  |
| O=c1cc(Cn2c(CC3CCC3)nc3ccccc32)c2ccc(F)c(F)c2[nH]1 | 1.2 | 5.4 | 2900 | 540 | 0.467 | 650 |  |  |
| O=c1cc(Cn2c(C3CCCC3)nc3nccnc32)c2ccc(F)c(F)c2[nH]1 | 3.6 | > 360 | > 100000 | 280 | > 2 | 1000 |  |  |
| Cc1ncsc1-c1nc2ccccc2n1Cc1cc(=O)[nH]c2c(F)cccc12 | 1.2 | 4.1 | 15000 | 3700 | > 2 | 4300 |  |  |
| CCc1nc2ccccc2n1Cc1cc(=O)[nH]c2c(F)c(F)ccc12 | > 2 | 0.4 | 1600 | 4300 | > 2 | > 10000 |  | < 50 |
| O=c1cc(Cn2c(C3CC(F)(F)C3)nc3nccnc32)c2cccc(F)c2[nH]1 | 14 | > 460 |  |  |  |  |  |  |
| O=c1cc(Cn2c(CC3CC3)nc3ccccc32)c2ccc(F)c(F)c2[nH]1 | 1.6 | 6.5 | 3900 | 600 | > 2 | 950 |  |  |
| COc1ccnc2c1nc(C1CCC1)n2Cc1cc(=O)[nH]c2c(F)c(F)ccc12 | 6.2 | > 480 | > 100000 | 210 | > 2 | 1300 | < 50 |  |
| CC(C)CCc1nc2ccccc2n1Cc1cc(=O)[nH]c2c(F)c(F)ccc12 | 0.5 | > 74 | > 100000 | 1360 | > 2 | 650 | < 50 |  |
| O=c1cc(Cn2c(C3CCCCC3)nc3ccccc32)c2ccc(F)c(F)c2[nH]1 | 0.6 | > 11 | > 100000 | 8900 | > 2 | 5000 | < 50 |  |
| O=c1cc(Cn2c(C3CCC3)nc3c(C(F)(F)F)ccnc32)c2ccc(F)c(F)c2[nH]1 | 13 | > 670 | > 100000 | 150 | 1.43 | 2000 | < 50 |  |

— ChEMBL document CHEMBL1800057, “Discovery of dual inducible/neuronal nitric oxide synthase (iNOS/nNOS) inhibitor development candidate 4-((2-cyclobutyl-1H-imidazo[4,5-b]pyrazin-1-yl)methyl)-7,8-difluoroquinolin-2(1H)-one (KD7332) part 2: identification of a novel, potent, and selective series of benzimidazole-quinolinone …” (J Med Chem, 2010)
